# Source: article PMC3087843 (Nature structural & molecular biology, 2011)
# Biological target: T1, human ERAP1 (Homo sapiens, UniProt Q9NZ08, G346D/G514D/K528R/Q730E)
# Assay: Peptide trimming assay
# Assay type: biochemical
# Details: 150 μM peptide, 3.5 μg ml^–1 ERAP1, 37°C, 50 mM Tris-HCl pH 7.8, 0.25 g L^–1 BSA, C18 RP-HPLC (Fig. 4a)
# Procedure, shortened: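 Human ERAP1 (allelic variant) was baculovirus-expressed, Ni-NTA purified and treated with carboxypeptidase A at room temperature in PBS. Substrates were HPLC-purified synthetic peptides with mass confirmed by MS. Reactions were stopped with 0.6% (v/v) TFA, and the supernatant was run on C18 RP-HPLC with an acetonitrile gradient in 0.03% (v/v) TFA. Percent substrate cleaved was taken from integrated peak areas.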
# T1 sequence (Q9NZ08 whole entry G346D/G514D/K528R/Q730E): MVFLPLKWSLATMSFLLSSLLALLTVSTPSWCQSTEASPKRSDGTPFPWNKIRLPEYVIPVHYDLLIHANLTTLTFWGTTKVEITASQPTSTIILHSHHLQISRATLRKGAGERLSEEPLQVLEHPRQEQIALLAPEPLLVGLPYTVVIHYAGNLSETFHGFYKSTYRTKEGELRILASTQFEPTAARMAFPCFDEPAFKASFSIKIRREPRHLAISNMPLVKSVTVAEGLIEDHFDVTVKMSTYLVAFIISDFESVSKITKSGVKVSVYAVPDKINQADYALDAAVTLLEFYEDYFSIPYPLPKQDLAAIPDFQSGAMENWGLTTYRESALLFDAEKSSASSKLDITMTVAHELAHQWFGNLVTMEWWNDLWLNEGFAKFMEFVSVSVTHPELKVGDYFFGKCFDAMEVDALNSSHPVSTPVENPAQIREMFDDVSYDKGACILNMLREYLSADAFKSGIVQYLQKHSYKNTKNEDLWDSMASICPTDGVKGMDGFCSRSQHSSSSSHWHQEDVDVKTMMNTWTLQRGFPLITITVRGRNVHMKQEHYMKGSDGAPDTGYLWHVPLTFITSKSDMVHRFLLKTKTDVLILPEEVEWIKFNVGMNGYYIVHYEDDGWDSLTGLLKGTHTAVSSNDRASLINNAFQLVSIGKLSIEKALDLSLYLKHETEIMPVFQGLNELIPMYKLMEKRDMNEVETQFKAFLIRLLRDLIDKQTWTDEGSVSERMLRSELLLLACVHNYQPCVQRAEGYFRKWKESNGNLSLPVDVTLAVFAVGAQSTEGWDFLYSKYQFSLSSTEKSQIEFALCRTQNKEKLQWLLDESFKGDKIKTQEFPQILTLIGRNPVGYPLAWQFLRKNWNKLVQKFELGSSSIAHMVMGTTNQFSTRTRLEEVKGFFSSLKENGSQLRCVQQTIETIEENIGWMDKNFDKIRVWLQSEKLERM
row,Substance,ERAP1 processing of SIINFEKL length variants
1,FEKL,not long enough to be processed efficiently
2,INFEKL,not processed appreciably
3,QLESIINFEKL,processed efficiently
4,SIINFEKL [reference compound],not long enough to be processed efficiently

# Biological target: T1, human ERAP1
# Assay: Activation of L-AMC hydrolysis by ERAP1 in the presence of peptides
# Assay type: biochemical
# Details: 100 μM L-AMC, 0–70 μM peptide, 0.87 μg ml^–1 ERAP1, 37°C (Fig. 6c,d)
row,Substance,Activation of ERAP1 hydrolysis of L-AMC by increasing peptide concentrations
1,L(N-Me)VAFKARAF [L^Me],activated
2,LVAFKARAF [L-peptide],activated
3,R(N-Me)VAEAAFAE,did not activate
